Most compounds without a hit are left out; they make up all but 2.1% or so of the library.
CCR6 antagonist = antagonists of human CCR6 receptor | AID 493098 | CHO-K1 CCR6 PathHunter beta-arrestin, luminescence, CCL20-stimulated | inhibition, % at 20 µM | hit rate 0.49% among 340,000 | P51684;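 active = compounds whose inhibition of the agonist-driven luminescence signal at 20 µM reaches about 50%, limit read from the data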;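 note: cells stimulated with CCL20 at 14 nM final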
APJ antagonist = antagonists of human APJ apelin receptor; CHO-K1 APJ beta-arrestin complementation, luminescence; inhibition, % at 20 µM; hit rate 0.32% among 330,000;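 active = inhibition above about 40% at 20 µM, limit read from the data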;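 note: cells challenged with 10 nM apelin-13 agonist together with compound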
Target sequence (P35414 whole entry, looked up): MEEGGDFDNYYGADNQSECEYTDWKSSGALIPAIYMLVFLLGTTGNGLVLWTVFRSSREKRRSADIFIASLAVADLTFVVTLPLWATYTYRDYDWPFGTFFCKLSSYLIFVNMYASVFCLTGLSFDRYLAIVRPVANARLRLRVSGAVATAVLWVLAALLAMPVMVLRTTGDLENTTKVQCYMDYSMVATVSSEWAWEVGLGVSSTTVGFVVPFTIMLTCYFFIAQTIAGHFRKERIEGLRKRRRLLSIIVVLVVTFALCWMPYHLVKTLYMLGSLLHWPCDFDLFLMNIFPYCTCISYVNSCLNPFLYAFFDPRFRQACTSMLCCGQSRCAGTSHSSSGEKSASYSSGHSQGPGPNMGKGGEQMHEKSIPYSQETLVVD
EBI2 block = blocks human EBI2 receptor beta-arrestin signaling. P32249. EBI2 beta-arrestin recruitment, luminescence, 7a,25-OHC stimulated. inhibition, % at 5 µM. hit rate 0.81% among 360,000. AID 651636; in the data active = inhibition above about 38%;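 note: enzyme fragment complementation signal reports receptor beta-arrestin coupling in cells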
CXCR6 inh = blocks human CXCR6 beta-arrestin recruitment. CHO-K1 PathHunter CXCR6 beta-arrestin, luminescence. O00574. inhibition, % at 20 µM. AID 602244. hit rate 0.36% among 360,000; in the data active = inhibition above about 34%, passing the limit was not always enough;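 note: antagonist mode with CXCL16 agonist at 10 nM final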
HTR2A ag = activates the mouse 5-HT2A serotonin receptor; hit rate 0.66% among 360,000; activation, % at 7.6 µM; AID 624169; CHO-K1 mHTR2A beta-arrestin complementation, luminescence; percent of 30 µM serotonin response;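 active = activation above a run cutoff, the mean activation of all tested compounds plus 3 SD, cut at about 14% in these data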
APJ ag = activates the human apelin receptor APJ; P35414; CHO-K1 APJ PathHunter beta-arrestin, luminescence; 0% DMSO wells, 100% apelin; activation, % at 20 µM; hit rate 0.11% among 330,000;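 active = activation more than six SD over the plate average, tested at 20 µM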
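system = engineered CHO-K1 APJ arrestin reporter cells | input = 1000 cells per well | timing = overnight seeding, 90 min compound at 25 °C, 1 h detection | measured by = enzyme-fragment complementation luminescence | read-out = beta-arrestin recruitment to APJ as agonist activity, luminescent signal | control set = negative DMSO alone, positive Apelin-13 at 10 nM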
OPRM1 ag = counter-screen for mouse HTR2A agonists: human mu opioid receptor agonists; hit rate 5.3% among 2,300; AID 624380; shares compounds with HTR2A ag; activation, % at 9.3 µM; U2OS OPRM1 beta-arrestin PathHunter, luminescence; DMSO 0%, DAMGO 9.3 µM 100%;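 active = mean activation above the mean of DMSO-only wells plus 3 SD, cut at about 0.5% in these data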
m5-HT2A ag conf = mouse HTR2A agonism confirmed; shares compounds with HTR2A ag; CHO-K1 PathHunter beta-arrestin recruitment, luminescence; DMSO 0%, 30 µM serotonin 100%; activation, % at 7.6 µM; hit rate 19% among 2,300; AID 624381;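 active = mean activation across triplicates above the hit threshold derived in the original primary screen, cut at about 15% in these data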
A number is an active result; i = inactive; nt = no result given.

SMILES	CCR6 antagonist	APJ antagonist	EBI2 block	CXCR6 inh	HTR2A ag	APJ ag	OPRM1 ag	m5-HT2A ag conf
CC1CC(C)CN(CC(O)COc2ccc3c(c2)CCC3)C1 (centres undefined)	i	i	i	i	i	i	nt	nt
Cc1cccc(C)c1NC(=O)c1cc(S(=O)(=O)N2CCc3ccccc32)cn1C	i	i	i	i	21	i	i	i
O=C(c1nn2c(C(F)(F)F)cc(-c3ccco3)nc2c1Br)N1CCCc2ccccc21	i	i	i	i	i	i	nt	nt
CN(C(=O)Cn1nc(C(=O)O)c2ccccc2c1=O)C1(C#N)CCCCC1	i	i	i	i	18.9	i	i	i
COC(=O)[C@@]1(Cc2ccc(OC)cc2)[C@H]2c3cc(C(=O)N4CCCC4)n(CCc4c[nH]c5ccccc45)c3C[C@H]2CN1C(=O)c1ccccc1	nt	nt	i	i	i	nt	nt	nt
CSc1ccccc1OCc1cc(C(=O)N2CCC[C@H]2C(N)=O)no1	i	i	i	i	15	i	i	i
COc1c(O)c(O)c2oc(-c3ccccc3)cc(=O)c2c1OC	i	i	i	i	i	i	nt	nt
C[C@H](CO)N1C[C@H](C)[C@H](CN(C)Cc2cncnc2)Oc2cc(Br)ccc2S1(=O)=O	nt	nt	i	i	18	nt	i	i
COc1cc2[nH]c(C)c(-c3ccccc3)c(=O)c2cc1Cl	nt	nt	i	i	25	nt	i	14
CCCCc1cn([C@@H](CCCCNC(=O)OC(C)(C)C)C(=O)N2CCN(C(=O)OC(C)(C)C)CC2)nn1	i	i	i	i	16	i	i	i
O=C(NCc1ccco1)c1ccc(N2CCCC2=O)cc1	i	i	i	i	i	i	nt	nt
OC(c1cccc(Cl)c1)c1nc(/C=C/c2ccccc2)cs1 (centres undefined)	nt	nt	i	i	15	nt	i	i
COc1ccc(C2=NN(c3ccccc3)C(c3ccc(OC)c(OC)c3)C2)cc1 (centres undefined)	i	i	i	i	i	i	nt	nt
COCC1CCCCN1C(=O)c1cc(COc2ccc3ncccc3c2)on1 (centres undefined)	i	i	i	i	20	i	i	i
C[C@H]1CCCCO[C@H](CN(C)Cc2ccccc2)[C@@H](C)CN([C@@H](C)CO)C(=O)c2cc(NC(=O)CCC(F)(F)F)ccc2O1	nt	nt	i	i	23	nt	i	i
c1ccc(CSc2ncn[nH]2)nc1	i	i	i	i	i	i	nt	nt
CCOCCCNC(=O)C1(O)c2cc(Br)ccc2NC(=O)N1c1ccc(CC)cc1 (centres undefined)	i	i	i	i	18	i	i	i
CCOC(=O)N1CCC(NC(=O)c2ccc3snnc3c2)CC1	i	i	i	i	i	i	nt	nt
Cc1c(C(=O)OCC(=O)c2c(N)n(CC(C)C)c(=O)n(C)c2=O)oc2ccccc12	i	i	i	i	18	i	i	i
CC(CNC(=O)CCCn1ncn2c(cc3occc32)c1=O)c1ccccc1 (centres undefined)	i	i	i	i	16	i	i	i
O=C1CCNc2c(Cl)cccc21	i	i	i	i	15	i	i	i
CC(C)c1ccc(NC2CCCN(C(=O)c3ccc4nccnc4c3)C2)cc1 (centres undefined)	i	i	i	i	21	i	i	i
O=C(CC(C(=O)O)c1ccc(F)cc1)c1ccc(Cl)cc1 (centres undefined)	i	i	i	i	i	i	nt	nt
O=C(CN1C(=O)NC(c2ccccc2)(c2ccccc2)C1=O)NCc1ccco1	i	i	i	i	15.2	i	i	i
CCC(C)(C)C(=O)Nc1cc([N+](=O)[O-])ccc1Cl	i	i	i	i	i	i	nt	nt
Cn1nc(C(=O)N2CCc3ccccc3C2)c2ccccc2c1=O	i	i	i	i	i	i	nt	nt
CS(=O)(=O)c1ccc2nc(NC(=O)CN3CCC(Cc4ccccc4)CC3)sc2c1	i	i	i	i	i	i	nt	nt
